Source: PubChem BioAssay
NALP1 inh: blocks the NALP1 inflammasome reconstituted in yeast. S. cerevisiae NALP1/ASC/caspase-1 growth, X-gal OD620, 72 h. inhibition, % at 10 µM. 280,000 compounds, 0.61% hits. AID 2071; in the data active means inhibition mostly above about 24%, no sharp cut-off; inactive means mostly below about 32%
PolyA inh: yeast polyadenylation inhibition; S. cerevisiae SKY197-pL101 polyadenylation reporter, beta-gal luminescence; efflux-impaired pdr1/pdr3 knockout yeast; score 100 = 6 SD above DMSO; activity score, % at 12 µM; 300,000 compounds, 0.02% hits;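 active means lowest replicate activity score at least 50, where 100 means six control SD above control mean; inconclusive means lowest score under 50 but half or more replicates reach 50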;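 further: yeast exposed to compound for 9 h at 30 °C; higher score means more reporter readthrough which indicates perturbed polyadenylation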
NLRP3 yeast inh: blocks the NALP3 inflammasome reconstituted in yeast; Yeast reconstituted NLRP3/ASC/caspase-1, beta-gal luminescence, 24 h; inhibition, % at 10 µM; 330,000 compounds, 0.39% hits;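 active means inhibition of 50% or more; inactive means inhibition below 50%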;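 further: plate controls were induced DMSO wells for no effect and uninduced yeast grown without galactose for full effect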
Pemphigus Ab inh: blocks pemphigus antibody binding to human desmoglein-3 | P32926 | DSG3-coupled beads, scFv-anti-DSG3-GFP binding, flow cytometry; hits give low values | binding (percent of control), % at 10 µM | 310,000 compounds, 0.48% hits;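 active means binding more than 3 SD below its plate's average and above zero; inconclusive means below that plate limit but binding exactly zero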;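 further: hits lower antibody fragment binding to DSG3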
Target sequence (P32926 whole entry, looked up, the tested form may be a part): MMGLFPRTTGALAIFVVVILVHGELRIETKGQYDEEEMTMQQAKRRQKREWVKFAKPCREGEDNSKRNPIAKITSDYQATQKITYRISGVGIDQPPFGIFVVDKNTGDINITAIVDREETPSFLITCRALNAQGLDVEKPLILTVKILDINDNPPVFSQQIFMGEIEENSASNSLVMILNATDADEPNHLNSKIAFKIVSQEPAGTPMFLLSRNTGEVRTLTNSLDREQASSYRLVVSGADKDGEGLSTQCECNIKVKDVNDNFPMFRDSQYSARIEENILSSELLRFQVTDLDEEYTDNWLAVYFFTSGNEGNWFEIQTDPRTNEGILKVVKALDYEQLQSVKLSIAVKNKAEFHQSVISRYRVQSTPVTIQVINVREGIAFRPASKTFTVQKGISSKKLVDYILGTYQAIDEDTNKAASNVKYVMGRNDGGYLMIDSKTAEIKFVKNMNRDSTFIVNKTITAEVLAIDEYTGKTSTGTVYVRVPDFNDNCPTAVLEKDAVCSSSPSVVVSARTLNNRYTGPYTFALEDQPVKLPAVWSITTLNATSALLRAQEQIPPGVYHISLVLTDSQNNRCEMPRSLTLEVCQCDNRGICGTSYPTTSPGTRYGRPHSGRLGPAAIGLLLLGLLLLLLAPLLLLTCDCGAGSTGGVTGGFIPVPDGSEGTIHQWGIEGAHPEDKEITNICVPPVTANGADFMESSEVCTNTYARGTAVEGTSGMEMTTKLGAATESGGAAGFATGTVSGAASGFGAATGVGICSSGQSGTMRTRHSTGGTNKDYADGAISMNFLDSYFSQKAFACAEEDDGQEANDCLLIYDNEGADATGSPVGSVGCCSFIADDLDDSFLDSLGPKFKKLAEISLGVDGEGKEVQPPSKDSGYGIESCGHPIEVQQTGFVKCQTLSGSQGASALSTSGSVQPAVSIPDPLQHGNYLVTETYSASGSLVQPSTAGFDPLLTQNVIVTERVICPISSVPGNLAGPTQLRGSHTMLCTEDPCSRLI
ALR inh: blocks human ALR sulfhydryl oxidase activity; P55789; purified ALR, DTT oxidation, H2O2 HRP-luminol luminescence; inhibition, % (test concentration not listed); 290,000 compounds, 3.8% hits; AID 485317;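 active means mean replicate inhibition above about 79%, with every replicate also reaching it, limit read from the data; inconclusive means only one of the two criteria met; inactive means mean below limit and not every replicate reaching it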
Arrestin-AP2 inh: inhibitors of human beta-arrestin and AP2 interaction; 340,000 compounds, 0.31% hits; inhibition, % at 10 µM; FITC-arrestin peptide / GST-AP2 beads, flow cytometry; AP2 beta2 appendage carries R879A mutation;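 active means inhibition above a set limit, near 3 SD of compounds lacking own fluorescence, cut at about 54% in these data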;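 further: plate controls were DMSO wells for no effect and 5 µM unlabelled arrestin peptide for full effect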
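Material – AP2 appendage R879A on GSH beads · Buffer or medium – PBS with 0.05% Tween 20 and 0.1% BSA · Probe or stimulus – fluorescein-tagged arrestin peptide at 50 nM final · Incubation – compound with beads 12 min RT, then probe 1 h RT · Detection – high-throughput flow cytometry of beads, ex 488, em 535 nm · Evaluation – percent response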
NALP3 yeast conf: confirmation of NALP3 inhibitors in yeast. shares compounds with NLRP3 yeast inh. yeast expressing human NALP3, luminescence. inhibition, % at 10 µM. 1,300 compounds, 81% hits. AID 435006; in the data active means inhibition above about 48%
Casp1-ASC yeast: counter-screen for NALP3 inhibitors: yeast caspase-1-ASC | shares compounds with NLRP3 yeast inh | yeast expressing Caspase-1-ASC, luminescence counter screen | inhibition, % at 10 µM | 1,000 compounds, 66% hits | AID 488784
NALP3 retest: confirmation retest of NALP3 inhibitors in yeast; shares compounds with NLRP3 yeast inh; yeast expressing human NALP3, luminescence read-out; 1,000 compounds, 53% hits; inhibition, % at 10 µM
Numbers without * were called inactive; ? = inconclusive; . = no result given; ! = repeats disagree. In the library only some 4.6% were active in any assay of this set; here they are far more common. Unless noted, no stated cut-off is given here; in the data, active means inhibition above about 50%; inactive means the rest.

SMILES	NALP1 inh	PolyA inh	NLRP3 yeast inh	Pemphigus Ab inh	ALR inh	Arrestin-AP2 inh	NALP3 yeast conf	Casp1-ASC yeast	NALP3 retest
CCn1c(SCC(=O)c2ccc(C)cc2)nnc1-c1ccoc1C	24.1	-1.5	14.0	99.5	67.1	4.5	.	.	.
c1ccc2c(c1)Cn1c-2nc2ccccc21	.	-7.4	70.5*	104.1	-5.0	-5.9	73.4*	84.0*	77.2*
CC(=O)N1N=C(c2ccc3ccccc3c2)OC1(C)C	60.3*	-22.9	63.1*	122.3	-0.6	-4.9	33.8	.	.
Cc1ccc(O)c(N=Nc2nccs2)c1	.	.	89.8*	104.2	-6.9	-3.6	90.6*	98.7*	95.6*
CCOc1cc(/C=N/Nc2cccc(C(=O)O)c2)ccc1OC(=O)c1ccccc1	-7.0	-2.0	17.4	111.1	.	-17.1	.	.	.
CCCn1nnc(NC(=O)c2sc3ccccc3c2Cl)n1	27.0	4.9	50.7*	118.1	-0.6	0.4	54.5*	45.2	48.5
COc1ccc(NC(=O)C(C)N2C(=O)C3CC=C(Cl)CC3C2=O)cc1 (stereo unspecified)	0.6	1.0	6.7	113.6	-2.6	-2.4	.	.	.
CC1(C)CC(=O)C2=C(C1)OC1=C(C(=O)CC(C)(C)C1)C2c1ccc(O)cc1O	-6.2	-8.6	56.1*	99.8	33.7	8.9	55.8*	57.2*	42.1
CCSc1nnc(NC(=O)c2ccccc2C)s1	5.9	-23.1	57.1*	94.9	12.5	5.7	47.7	.	.
CN(C)CCNc1ccc2ncn3c4ccc(O)cc4c(=O)c1c23	.	.	.	.	.	3.8	.	.	.
C/C(=N/NC(=O)c1ccc(C(C)(C)C)cc1)c1ccccn1	.	6.4	65.7*	99.7	-5.6	8.2	55.0*	83.2*	78.7*
COC(=O)c1c(C)[nH]c(C(=O)COC(=O)CCc2ccc(OC)c(OC)c2)c1C	.	.	.	101.8	.	.	.	.	.
C=Cc1ncc(OC)c2c1[nH]c1ccccc12	.	-1.6	60.1*	99.8	42.3	15.3	73.8*	80.8*	63.6*
C/C(=N\NC(=O)c1ccc(Cl)c(Cl)c1)c1ccccn1	7.1	-16.0	52.6*	87.9	-6.8	-2.2	79.7*	.	.
CC(Sc1nc(C(F)(F)F)nc2ccccc12)C(=O)NC1CCCC1 (stereo unspecified)	.	.	52.2*	99.9	.	-8.9	36.2	.	.
CN(Cc1ccccn1)C(=O)C1CCC(=O)N(CCc2ccc(Cl)cc2)C1 (stereo unspecified)	-6.9	5.1	5.1	103.6	-2.8	20.9	.	.	.
O=C(Nc1ccccc1)Nc1cc(Cl)cc(Cl)c1	4.9	-12.0	56.1*	104.8	-8.1	7.1	77.0*	68.3*	77.8*
COc1cc2ccccc2cc1C(=O)N1CCN(c2ccccn2)CC1	29.6	-9.4	52.3*	104.0	-1.6	1.3	86.9*	61.6*	76.0*
Cc1[nH]c2ccccc2c1C(=O)/C=C/c1ccccc1Cl	7.2	-11.6	60.8*	110.5	2.6	-6.6	21.6	.	.
N#CC1=C(SCc2ccccc2)NC(=O)CC1c1ccc(O)cc1 (stereo unspecified)	-3.2	21.2	3.0	102.3	-5.4	7.9	.	.	.
Oc1ccccc1-c1cc(-c2ccccc2)no1	17.8	-23.0	54.7*	105.0	30.2	1.3	60.3*	58.5*	55.8*
Cc1cc2nccc(-c3ccc(OCCCF)cc3)n2n1	-4.3	-4.4	22.4	98.7	43.2	3.5	.	.	.
Cc1ccc(C(=O)/C=C/Nc2ccccn2)cc1	.	-11.7	53.0*	108.7	-0.4	13.1	20.4	.	.
O=C(c1cccc(C(F)(F)F)c1)N1CCC2(CC1)NCCc1[nH]cnc12	-2.6	-1.2	10.2	105.1	.	23.9	.	.	.
CCn1c(O)c(C=Nc2ccccc2)sc1=S	12.2	-25.0	54.0*	.	5.8	.	58.5*	55.6*	60.2*
SMILES	NALP1 inh	PolyA inh	NLRP3 yeast inh	Pemphigus Ab inh	ALR inh	Arrestin-AP2 inh	NALP3 yeast conf	Casp1-ASC yeast	NALP3 retest
C#C[C@]1(O)CC[C@H]2[C@@H]3CCc4cc(O)ccc4[C@H]3CC[C@@]21C	49.3*	-6.1	55.5*	89.6	.	-1.5	68.2*	51.3*	43.7
Nc1ncc(Br)cc1S(=O)(=O)N1CCCCCC1	37.1	-39.8	52.7*	99.9	-0.8	6.8	59.0*	56.0*	38.0
CCOc1c2ccoc2nc2c(OC)c(OC)ccc12	-10.8	-2.6	50.1*	105.9	-18.9	31.2	68.5*	47.6	43.8
CCC1Oc2ccccc2N(Cc2ccccc2C)C1=O (stereo unspecified)	-20.3	-9.7	-150.6	92.5	-21.7	16.8	-22.2	.	.
O=C(NCCOc1ccccc1)c1ccc2c(c1)S(=O)(=O)c1cc(Cl)ccc1C2=O	.	.	13.9	98.2	-1.9	13.6	.	.	.
CN(N=Nc1nc[nH]c1C(=O)NN)C1CCCCC1	.	.	.	.	.	23.1	.	.	.
COc1cc2cnc(-c3cccnc3)cc2cc1OC	.	.	34.9	103.3	-9.4	-5.3	.	.	.
CCOc1ccccc1NC(=O)COC(=O)c1cnc(C)cn1	.	.	14.5	103.3	.	22.3	.	.	.
O=C(C=Cc1ccccc1Cl)c1ccccc1	.	.	.	95.1	.	-0.4	.	.	.
On1onc2c3cc(-c4ccccc4)nc3ccc21	-0.6	.	50.6*	99.9	1.6	28.7	71.5*	.	.
O=C(Nc1cccc(Br)c1)c1cc2ccccc2o1	7.7	-5.4	64.0*	127.0	0.8	-5.2	62.3*	47.9	60.0*
COc1cc(SC)ccc1C(=O)N1CCN(S(=O)(=O)/C=C/c2ccccc2)CC1	.	.	6.1	106.7	.	0.7	.	.	.
Cc1[nH]c2ccccc2c1C(=O)/C=C/c1ccccc1	-2.8	-7.2	63.3*	.	5.0	-1.6	52.4*	79.8*	75.0*
COc1ccc(OC)c(NC(=O)c2cccc(NC(=O)c3ccco3)c2)c1	.	.	.	102.0	.	.	.	.	.
COc1ccc2nc(N3C(=O)CNC3=S)sc2c1	.	23.1	66.7*	91.0	.	-14.8	34.8	.	.
O=C(O)c1ccc(N/N=C/c2ccc(-c3ccccc3)cc2)cc1	18.7	-5.6	.	113.8	.	8.6	.	.	.
Cc1cc(C)c(C)c(S(=O)(=O)N2CCC(C(=O)Nc3ccc(S(=O)(=O)N4CCOCC4)cc3)CC2)c1C	7.2	-4.8	14.6	99.3	-1.8	10.0	.	.	.
CC(C)=CCc1c(O)cc2oc3c(CC=C(C)C)c(O)c(O)c(CC=C(C)C)c3c(=O)c2c1O	-6.9	-10.4	55.7*	95.0	-14.4	4.2	73.7*	51.0*	46.8
